# Experimental data of several laboratories.
# Each line is one published result; the experiments were not run side by side.
# Cell line: MDA-MB-468
# Read-out: cell growth or viability
SMILES,test,conditions,quantity,result
COc1ccc(C(=O)/C=C/c2ccc(Cl)c(Cl)c2)cc1S(N)(=O)=O,SRB,10 µM,inhibition,119%
COc1cc(-c2ccc(-c3ccc(C(=N)N)nc3)s2)cc(OC)c1OC,SRB,,GI50,1.74 µM
c1csc(-c2c3ccccc3cc3c2ccc2ccccc23)c1,MTT,,IC50,34 µM
COc1ccc(-c2ccc(-c3ccc(C(=N)N)nc3)s2)cc1Cl,SRB,,GI50,1.74 µM
COc1ccc(C(=O)/C=C/c2cccc(Br)c2)cc1S(N)(=O)=O,SRB,10 µM,inhibition,154%
NC1(C(=O)N[C@@H](CCO)c2ccc(Cl)cc2)CCN(c2ncnc3[nH]ccc23)CC1,,72 h,GI50,> 8 µM
CC(=O)c1c(C)c2cnc(Nc3ccc(N4CCNCC4)cn3)nc2n(C2CCCC2)c1=O,resazurin,,GI50,7.5 µM
Cc1cc(NS(=O)(=O)c2ccc(NC(=O)COc3ccc(C(C)(C)c4ccccc4)cc3)cc2)nc(C)n1,MTT,48 h,IC50,44.3 µM
Cc1cc(NCCCCCCCNc2cc(C)nc3cc(N)ccc23)c2ccc(N)cc2n1,MTT,96 h,IC50,16 µM
CCc1ccc(N2NC(=O)/C(=C/c3ccc(-c4ccc(S(=O)(=O)Nc5nccs5)cc4)o3)C2=O)cc1,MTT,72 h,IC50,73.5 µM
Cc1cc(NCCCCCCCCNc2cc(C)nc3cc(N)ccc23)c2ccc(N)cc2n1,MTT,,IC50,5.1 µM
Cc1ncsc1-c1ccc(CNC(=O)[C@@H]2C[C@@H](O)CN2C(=O)[C@@H](NC(=O)CCCCCCCCCC(=O)N2CCN(CC[C@H](NC(=O)C3(N)CCN(c4ncnc5[nH]ccc45)CC3)c3ccc(Cl)cc3)CC2)C(C)(C)C)cc1,,72 h,GI50,0.49 µM
